The source made the active and inactive calls. The calls are words filed in the database; no cut-off is given here.
Tests used:
Cannabinoid receptor 1 [1] = target: T1, Cannabinoid receptor 1 (Homo sapiens, UniProt P21554); experiment: Agonist activity at human CB1 receptor expressed in CHO cell membranes after 90 mins by [35S]GTPgammaS binding assay; format: functional, cell-based
Cannabinoid receptor 2 [2] = target: T2, Cannabinoid receptor 2 (Homo sapiens, UniProt P34972); experiment: Agonist activity at human CB2 receptor expressed in CHO cell membranes after 90 mins by [35S]GTPgammaS binding assay; format: functional
T2 sequence (P34972 whole entry): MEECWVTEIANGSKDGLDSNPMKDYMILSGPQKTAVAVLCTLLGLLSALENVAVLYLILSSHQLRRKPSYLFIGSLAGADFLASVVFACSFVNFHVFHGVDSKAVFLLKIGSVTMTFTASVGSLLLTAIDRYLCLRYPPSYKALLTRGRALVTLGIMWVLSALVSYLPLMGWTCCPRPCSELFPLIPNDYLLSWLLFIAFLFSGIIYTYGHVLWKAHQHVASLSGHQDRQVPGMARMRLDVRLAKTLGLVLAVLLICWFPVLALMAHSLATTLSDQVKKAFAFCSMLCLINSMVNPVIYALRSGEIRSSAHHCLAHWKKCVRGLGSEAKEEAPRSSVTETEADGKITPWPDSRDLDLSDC
Outline: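 Membranes (5 µg) of hCB2-expressing cells in 50 mM Tris-HCl, 3 mM MgCl₂, 0.2 mM EDTA, 100 mM NaCl, 0.5% fatty acid-free BSA, pH 7.4, with 10 µM GDP and 0.1 nM [³⁵S]GTPγS. Kept on ice, started by vehicle or compound, 90 min at 30 °C. Nonspecific binding with 10 µM GTPγS. Filtered on GF/B, radioactivity counted. At least three experiments in triplicate, mean ± SD.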

Cannabinoid receptor 1 [3] = target: T1, Cannabinoid receptor 1; experiment: Displacement of [3H]-CP55940 from human CB1 receptor expressed in CHO cell membranes after 90 mins
Cannabinoid receptor 2 [4] = target: T2, Cannabinoid receptor 2; experiment: Displacement of [3H]-CP55940 from human CB2 receptor expressed in CHO cell membranes after 90 mins
Outline: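 Membranes expressing hCB1 or hCB2 (stably transfected CHO) in 50 mM Tris-HCl, 2.5 mM EDTA, 5 mM MgCl₂, 0.5% fatty acid-free BSA, pH 7.4. Nonspecific binding with 10 µM […]. GF/B filtration, radioactivity counted, Ki derived. Mean ± SD, at least 3 experiments in triplicate.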

U-937 [5] = experiment: Cytotoxicity against human U937 cells assessed as decrease in cell viability at 0.6 to 40 uM after 48 hrs by MTT assay; format: functional, cell-based
Outline: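 U251MG (EMEM, 10% FBS) or U937 (RPMI 1640, 10% FBS) cells plated at 4x10³/well for 24h, then exposed to compounds (0–40 µM) for 48 h at 37°C. MTT reduction, formazan read at 595 nm. Viability as % of untreated control. Five independent experiments in triplicate, mean ± SD, ANOVA with Bonferroni.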

U-937 [6] = experiment: Inhibition of [ethanolamine-1-3H]AEA/unlabeled AEA uptake in human U937 cells preincubated for 15 mins followed by [ethanolamine-1-3H]AEA/unlabeled AEA addition and measured after 15 mins by scintillation counting method; format: functional, cell-based
Outline: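 Intact U937 cells (0.5x10⁶ per sample) in RPMI, preincubated with compound for 15 min at 37 °C. Then 1 nM [ethanolamine-1-³H]AEA plus unlabeled AEA (final 100 nM) added for 15 min. Stopped by rapid filtration and ice-cold PBS/1% BSA washes, radioactivity counted. At least three experiments in triplicate, mean ± SD.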

[7] = target: T3, Monoacylglycerol lipase ABHD6 (Homo sapiens, UniProt Q9BV23); experiment: Inhibition of human ABHD6 expressed in HEK293 cells using 2-OG as substrate preincubated for 30 mins followed by substrate addition and measured after 5 mins by liquid scintillation spectroscopic method; format: cell-based
T3 sequence (Q9BV23 whole entry): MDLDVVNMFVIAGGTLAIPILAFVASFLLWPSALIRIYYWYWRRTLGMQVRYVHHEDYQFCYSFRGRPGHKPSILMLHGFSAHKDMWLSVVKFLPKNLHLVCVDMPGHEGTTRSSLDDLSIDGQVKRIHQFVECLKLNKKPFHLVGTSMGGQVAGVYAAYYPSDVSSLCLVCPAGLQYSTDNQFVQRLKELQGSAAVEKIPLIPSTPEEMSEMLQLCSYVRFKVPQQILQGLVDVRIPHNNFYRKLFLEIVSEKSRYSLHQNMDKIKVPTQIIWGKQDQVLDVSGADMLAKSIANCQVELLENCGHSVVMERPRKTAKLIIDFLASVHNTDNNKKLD
Outline: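 Homogenate (40 µg) of HEK293 cells stably transfected with hABHD6 or hABHD12, compound preincubated 30 min at 37 °C in […], 0.1% BSA, pH 7.6. DMSO vehicle; WWL70 10 µM or THL 20 µM as positive controls. 10 µM 2-OG added for 5 min at 37 °C, stopped with CHCl₃:MeOH. Aqueous phase counted; no-enzyme blanks and non-transfected HEK293 hydrolysis subtracted.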

T1 sequence (P21554 whole entry): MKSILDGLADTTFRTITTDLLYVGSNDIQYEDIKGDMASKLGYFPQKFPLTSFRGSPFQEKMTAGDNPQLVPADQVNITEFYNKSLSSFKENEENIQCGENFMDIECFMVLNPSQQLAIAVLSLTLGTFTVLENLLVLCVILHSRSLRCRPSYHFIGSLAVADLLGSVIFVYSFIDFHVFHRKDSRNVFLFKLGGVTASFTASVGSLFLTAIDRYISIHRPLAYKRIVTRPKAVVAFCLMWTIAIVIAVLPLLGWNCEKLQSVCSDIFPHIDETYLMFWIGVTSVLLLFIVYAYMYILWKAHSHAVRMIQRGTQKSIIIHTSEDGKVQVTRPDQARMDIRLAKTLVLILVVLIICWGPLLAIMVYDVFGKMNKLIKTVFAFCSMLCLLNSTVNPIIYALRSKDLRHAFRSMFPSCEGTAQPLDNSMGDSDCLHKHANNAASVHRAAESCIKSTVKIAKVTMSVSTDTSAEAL

Row | SMILES | EC50 (Cannabinoid receptor 1 [1]) | EC50 (Cannabinoid receptor 2 [2]) | Ki (Cannabinoid receptor 1 [3]) | Ki (Cannabinoid receptor 2 [4]) | Activity (U-937 [5]) | IC50 (U-937 [6]) | IC50 [7]
1 | Cc1c(Br)cn(Cc2ccc(F)cc2)c(=O)c1C(=O)NC1CCCCCC1 | 1.4 nM | 1.1 nM | 2.3 nM | 3.5 nM | Active | 930 nM | > 10 µM
2 | COc1ccc(-c2cn(Cc3ccc(F)cc3)c(=O)c(C(=O)NC3CCCCCC3)c2C)cc1 | 96 nM | – | 30.7 nM | 7.9 nM | Active | 280 nM | > 10 µM
3 | Cc1c(Br)cnc(OCc2ccc(F)cc2)c1C(=O)NC1CCCCCC1 | 182 nM | 687 nM | 113 nM | 606 nM | Active | 620 nM | 0.53 µM
